# Most compounds without a hit are left out; they make up all but 11% or so of the library.
# G6PDH CS = L. mesenteroides G6PDH inhibitors, counter-screen for G6PDH-coupled screening assays, biochemical, Leuconostoc mesenteroides enzyme; Purified L. mesenteroides G6PDH, diaphorase/resazurin coupled fluorescence, 45 min; inhibition, % at 5 µM; 200,000 tested, 0.12% active; AID 1020, 2008
# Lmaj promast = Leishmania major promastigote growth inhibition, primary screen | Leishmania major promastigotes, resazurin fluorescence viability | inhibition, % at 10 µM | 200,000 tested, 9% active | AID 1063, 2008;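 note: promastigotes grown with compound for 44 hours at 28 °C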
# WT yeast gro inh = growth inhibition of WT strain, primary screen, mitochondrial fusion inhibitor project, WT and mutant strains, chemical genetic; mitochondrial fusion phenotypic screen; AID 1362, 2008; 190,000 tested, 2.1% active; inhibition, % at 10 µM; in the data active = inhibition above about 58%; tested in S. cerevisiae
# Diaphorase act = compounds boosting diaphorase resazurin reduction – biochemical, uHTS, resorufin fluorescence, counter-screen for diaphorase-coupled primary assays, primary screen | Diaphorase/resazurin coupled assay, 16 min; hits give high values; 1 = vehicle wells, 0 = NADH-free wells | activation factor at 20 µM | 190,000 tested, 0.005% active | AID 1229, 2008;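 active = diaphorase activity raised at least twofold by the compound at 20 µM; inactive = activation factor below 2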
#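 Material: purified diaphorase enzyme from Clostridium kluyveri / Medium: HEPES pH 7.4 buffer with MgCl2 and Tween 20 / Schedule: enzyme reaction of 16 min at room temperature / Measured by: resorufin fluorescence, excitation 544 nm, emission 590 nm / Evaluation: rise in resorufin formation, marking diaphorase activation or chemical reduction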
# Diaphorase inh = diaphorase inhibitors and chemical oxidizers, primary screen, counter-screen for diaphorase-coupled primary assays, biochemical, uHTS, resorufin fluorescence | diaphorase resazurin-to-resorufin fluorescence, NADH, 16 min; bacterial (C. kluyveri) enzyme, not human | inhibition, % at 20 µM | 190,000 tested, 0.69% active | AID 1217, 2008;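 active = primary screen inhibition at 20 µM above a set limit, cut at about 50% in these data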
#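 material = Clostridium kluyveri diaphorase enzyme | amount = 0.14 U/mL diaphorase, enzyme working solution | schedule = incubation 16 min, room temperature | detection = fluorescence of resorufin formed from resazurin, Ex 544/Em 590 nm | benchmarks = positive control minus NADH, DMSO neutral control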
# Hits are given with their value; - = inactive; . = no result shown. Cut-off read from the data, not from the text of the source, unless noted: active = inhibition above about 50%; inactive = the rest.
SMILES,G6PDH CS,Lmaj promast,WT yeast gro inh,Diaphorase act,Diaphorase inh
CC(c1ccccc1)N1C(=O)c2ccccc2C1O (centres undefined),-,-,-,-,-
Cc1ccc(SCCNC(=S)Nc2ccc(C)c(C)c2)cc1,-,-,-,-,-
COc1cc([N+](=O)[O-])cc(/C=N/NC(=O)C(C)Nc2ccccc2C)c1O (centres undefined),-,-,-,-,-
Cc1ccc(OCCSc2nc(NC(C)C)nc(NC(C)C)n2)cc1,-,-,72,-,-
COc1ccc(N=Nc2nc(-c3ccccc3)c(-c3ccccc3)[nH]2)cc1,-,87.2,-,-,-
CC(C)CCNC(=O)CCCc1ccccc1,-,-,-,-,-
O=C(Nc1cccc(F)c1)N1CCCC(CNS(=O)(=O)Cc2ccccc2)C1 (centres undefined),-,92,-,-,-
Cc1ccc(NS(=O)(=O)c2cc(NC(=O)c3ccc4c(c3)NC(=O)CS4)ccc2C)c(C)c1,-,64.0,-,-,-
CCCCNCCOCCOc1ccc(F)cc1,-,92,-,-,-
O=C(NNc1cccc(Cl)c1)c1cccnc1Cl,-,88.2,-,-,-
Clc1ccc(OCCCn2ccnc2)c(Br)c1,-,94.8,-,-,-
COc1ccccc1OCCCCNCCO,-,-,-,-,-
CN=C1S/C(=C\c2cccn2-c2cccc(Br)c2)C(=O)N1C,.,-,.,.,.
O=C(CC(c1ccc(F)cc1)c1ccco1)Nc1nccs1 (centres undefined),-,-,-,-,-
COc1cc(/C=N/Nc2nc(N3CCCCC3)nc(N3CCCCC3)n2)ccc1OC(=O)c1ccco1,-,59.5,-,-,-
Cc1ccc(-c2nnn(CC(=O)N(Cc3ccccc3)C(C(=O)NC3CCCC3)c3ccncc3)n2)o1 (centres undefined),-,-,-,-,-
CC(C)NC(=S)N=Nc1c(O)[nH]c2ccc(C(C)C)cc12,-,91,-,-,-
O=C1C2CC=C(Cl)CC2C(=O)N1CCc1c[nH]c2ccccc12 (centres undefined),-,-,-,-,-
Cc1ccc([N+](=O)[O-])cc1NC(=O)CN(C1CCCCC1)S(=O)(=O)c1ccc(Cl)cc1,-,73,-,-,-
CC(=O)c1ccc(OCCCC(=O)NC2CCCc3ccccc32)cc1 (centres undefined),-,-,-,-,-
Cc1ccc(/C=C(\C#N)C(=O)NCc2ccco2)o1,-,-,-,-,-
CC(=O)OCCCN1c2ccccc2Nc2nnc(-c3ccccc3)cc21,-,-,-,-,-
CCC(C)NC(=O)CSc1nnc(-c2ccc(Cl)cc2)n1N (centres undefined),-,-,-,-,-
CC(C)(C)C(O)(CC#CCN1CCCC1)c1ccccc1 (centres undefined),-,69,-,-,-
O=C(c1ccc(Cl)cc1)c1ccc(OCC(O)CN2CCOCC2)cc1 (centres undefined),-,63,-,-,-
SMILES,G6PDH CS,Lmaj promast,WT yeast gro inh,Diaphorase act,Diaphorase inh
c1ccc(CN2C3=NCCN3c3ccccc32)cc1,-,-,-,-,-
COc1ccc(N/C=C2\CCc3ccccc3C2=O)cc1,61.7,-,-,-,89.8
CC1CCN(S(=O)(=O)c2ccc(NC(=O)CN3CCN(C)CC3)cc2)CC1,-,-,-,-,-
CCN(CC)S(=O)(=O)c1cccc(C(=O)N/N=C/c2cccc(O)c2O)c1,-,98,-,-,-
CNCc1ccccc1OCc1ccc(F)cc1,-,-,-,-,-
CC(=O)c1ccc(OC(=O)c2cc3ccccc3oc2=O)cc1,-,-,-,-,-
O=C(CSc1nnc(CNc2ccc(F)cc2)o1)N1c2ccccc2Sc2ccccc21,-,64.8,-,-,-
CCCC(=O)Nc1cccc(-c2nc3ccccc3c(=O)o2)c1,-,-,-,-,-
COc1ccc(C2=Nc3ccc(C)cc3C(c3ccccc3)N2CC(=O)NN)cc1 (centres undefined),-,-,-,-,-
CC(OC(=O)c1ccncc1)C(=O)Nc1cc(S(=O)(=O)N2CCCCC2)ccc1Cl (centres undefined),-,-,-,-,-
c1ccc(C2Oc3ccccc3C3CC(c4cccs4)=NN32)cc1 (centres undefined),-,-,-,-,-
O=c1c2cc(NC(=S)NCCCN3CCC(Cc4ccccc4)CC3)ccc2nc2n1CCCCC2,-,99,-,-,-
COc1ccc(CCC(=O)Nc2cccc(S(=O)(=O)N(C)C)c2)cc1OC,-,-,-,-,-
COc1cc(CNCCN2CCOCC2)ccc1OCC(=O)NC(C)(C)C,-,-,-,-,-
O=C(NCCC1=CCCCC1)C(=O)NCC(c1ccco1)N1CCN(c2ccccc2)CC1 (centres undefined),-,88.5,-,-,-
Cc1ccc(-n2c(C)cc(C=C3C(=O)CC(C)(C)CC3=O)c2C)cc1,-,98.2,-,-,-
COc1cc2c(cc1NC(=O)c1cccc(Br)c1)CCCC2,-,-,73,-,-
O=[N+]([O-])c1ccc(Oc2ccc(S(=O)(=O)N3CCCCC3)cc2)cc1,-,-,-,-,-
NC(=O)C1=C[C@H](c2csc3ccccc23)C[C@H](OCCCCO)O1,-,-,-,-,56.0
CCOC(=O)Cc1csc(NC(=O)c2cc(=O)c3ccccc3o2)n1,-,-,-,-,-
COCCn1nnnc1C(c1cc2ccc(C)cc2[nH]c1=O)N(Cc1ccco1)Cc1cccs1 (centres undefined),-,-,-,-,-
O=C(COc1ccc(-c2ccccc2)cc1)NNC(=O)NC1CCCCC1,-,-,-,-,-
FC(F)(F)c1cc(-c2ccco2)nc(NCc2cccs2)n1,-,-,-,-,-
Cc1nc([N+](=O)[O-])c(Sc2nc3ccccc3n2C)n1Cc1ccccc1,-,96,-,-,-
CCOc1ccc(Cc2n[nH]c(=S)n2Cc2ccccc2)cc1,-,-,-,-,-
SMILES,G6PDH CS,Lmaj promast,WT yeast gro inh,Diaphorase act,Diaphorase inh
CN(C)S(=O)(=O)Nc1ccc(Oc2ccccc2)cc1,-,82,-,-,-
Cc1ccccc1-n1nnnc1SCc1cc(=O)n2ccsc2n1,-,-,-,-,-
O=C(C[n+]1ccccc1)N/N=C/c1ccc(F)cc1,-,-,-,-,-
Cc1cccc2cc(C#N)c(SCCN3CCCCC3)nc12,.,99.8,.,.,.
O=C(CCN1CCc2ccccc2C1)Nc1ccc(F)cc1,-,-,-,-,-
CC(=O)Nc1ccc(CN2CCCC(C(=O)c3ccc(C(F)(F)F)cc3)C2)cc1 (centres undefined),-,82.2,-,-,-
Cc1ccc(S(=O)(=O)c2c(N)n(Cc3ccco3)c3nc4ccccc4nc23)cc1,-,74.1,-,-,-

# Screening results from PubChem.
